KCNK9 block – human KCNK9 channel inhibition | 310,000 compounds, 1.2% hits | AID 488922 | B-score at 10 µM | HEK293 KCNK9, FluxOR thallium flux fluorescence; stronger effect = lower value | Q9NPC2;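 active means ratio B-score over 3 SD below the library mean, with starting fluorescence within 5 SD of its mean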;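 further: negative B-score means less thallium flux so channel inhibition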
hERG protect – shields human hERG channel from block by proarrhythmic agents. CHO-hERG, FluxOR thallium flux, dofetilide IC70 present. 310,000 compounds, 0.51% hits. activation (rescue from dofetilide block), less the hit threshold, % at 10 µM. AID 1511. Q12809;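 active means activation above the mean of controls blocked by dofetilide plus 5 SD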;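 further: thallium influx through hERG after potassium depolarization seen as dye fluorescence rise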
KCNQ1 act – potentiates or activates the human KCNQ1 potassium channel; P51787; CHO-K1 KCNQ1, thallium flux FluxOR fluorescence; stronger effect = higher value; B-score at 10 µM; 310,000 compounds, 0.35% hits; AID 2648;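 active means fluorescence ratio B-score, a plate-corrected score, at least three library SD, with initial intensity B-score within 5 SD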
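assay system = CHO-K1 cells stably expressing KCNQ1 | medium = assay buffer, equal DMSO in all wells | timing = 37 °C overnight plating, 90-min dark dye load, 20-min compound pretreatment | measured by = kinetic FluxOR thallium fluorescence, 10-s 1-Hz baseline, 110-s post-stimulus read | measure = fluorescence change relative to baseline, converted to B score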
Kir21 block – Kir2.1 (mouse) channel inhibition; HEK293-Kir2.1, FluxOR thallium flux fluorescence; stronger effect = lower value; AID 1672; P35561; B-score at 10 µM; 310,000 compounds, 0.85% hits;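 active means fluorescence ratio B-score at or below minus 3 SD of library scores, with starting-brightness B-score within 2 SD, cut at about -4.2 in these data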;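 further: channel flux triggered by added potassium and thallium sulfate stimulus; B-score of peak minus minimum fluorescence over baseline after thallium stimulus; more negative B-score means stronger Kir2.1 block with less thallium influx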
KCNQ1 inh – blocks the human KCNQ1 potassium channel; 310,000 compounds, 1.3% hits; CHO-K1 KCNQ1, FluxOR thallium flux fluorescence; stronger effect = higher value; B-score at 10 µM;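 active means compounds whose thallium flux B-score, printed positive for inhibition, exceeds three library SD while starting fluorescence stays within three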;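 further: channel opened by potassium depolarization with thallium stimulus after 20 min compound exposure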
KCNK3 block – human KCNK3 channel inhibition, primary screen; CHO-KCNK3 thallium flux, FluxOR fluorescence; stronger effect = lower value; B-score at 10 µM; 340,000 compounds, 0.84% hits;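 active means B-score under library mean minus 4 SD, starting fluorescence ratio at most library mean plus 5 SD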;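 further: more negative B-score means stronger inhibition of thallium flux through KCNK3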
Target sequence (O14649 whole entry, looked up): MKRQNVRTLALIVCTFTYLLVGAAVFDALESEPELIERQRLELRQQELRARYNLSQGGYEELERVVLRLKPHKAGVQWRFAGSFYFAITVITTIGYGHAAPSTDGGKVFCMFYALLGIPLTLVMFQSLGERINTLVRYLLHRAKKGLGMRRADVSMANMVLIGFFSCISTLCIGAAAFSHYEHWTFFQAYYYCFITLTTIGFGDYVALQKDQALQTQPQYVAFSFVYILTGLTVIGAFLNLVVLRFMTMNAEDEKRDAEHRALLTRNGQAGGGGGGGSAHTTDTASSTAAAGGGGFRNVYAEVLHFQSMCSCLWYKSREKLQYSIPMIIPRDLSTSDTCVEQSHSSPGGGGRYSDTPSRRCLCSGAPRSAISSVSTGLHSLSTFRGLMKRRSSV
Active calls of the source: *; i = inactive; . = no result given. Most compounds without a hit are left out; they make up all but 3.7% or so of the library.

SMILES	KCNK9 block	hERG protect	KCNQ1 act	Kir21 block	KCNQ1 inh	KCNK3 block
CN(C(=O)c1cc2n(n1)C(C(F)(F)F)CC(c1ccco1)N2)c1ccccc1 (centres undefined)	-6.7*	-3	i	-0.21	i	i
CC(C)NCC(O)Cn1c2c(c3ccccc31)CCc1c-2cnn1-c1ccccc1 (centres undefined)	i	-18	i	-6.1*	i	i
C1CCC(C(CC2CCCCN2)C2CCCCC2)CC1 (centres undefined)	i	-19	i	-7.5*	7*	i
O=C(CN1CCOCC1)Nc1ccccc1F	i	-8	i	1.3	i	i
Cc1ccc(C)c(OCc2cc(C(=O)N3CCOCC3)no2)c1	i	-4	i	2.4	i	i
COc1ccc(C(=O)OCC(=O)NCC2CCCCC2)cc1F	.	.	.	.	.	i
C=CCN(CC=C)C(=O)CN1C(=O)NC(c2ccccc2)(c2ccccc2)C1=O	i	-6	i	-0.51	i	i
COc1cccc(CN2CCN(Cc3cc4ccccc4[nH]3)CC2CCO)c1 (centres undefined)	i	-10	13*	-1.7	i	i
Cc1ccc(C(C)C)c(OCCCN2CCc3ccccc3C2)c1	i	-8	i	-9*	i	i
CON/C=C(\C=Nc1ccccc1)c1ncc(C(F)(F)F)cc1Cl	i	-16	i	0.45	7*	i
Cc1cc(OCC(=O)NNC(=O)c2cccnc2)cc(C)c1Cl	i	-7	i	-2.7	i	i
CCC(C)Nc1nc(N)c([N+](=O)[O-])c(Nc2ccccc2OC)n1 (centres undefined)	-7.9*	-5	i	0.38	i	i
CCCc1nc2c(s1)CCc1onc(-c3ccc(Br)cc3)c1-2	i	-9	i	0.01	i	i
CCOC(=O)[C@H]1[C@H]2COc3ccc(Br)cc3[C@@H]2N2C(=O)N(c3ccccc3)C(=O)[C@@]12C	.	.	.	.	.	i
O=S(=O)(O)c1ccc(N=Nc2ccccc2)cc1	i	-2	i	2	i	i
CC(=O)Oc1ccc(-c2cccc(C(=O)OCC(=O)Nc3ccccc3Oc3ccccc3)c2)cc1	i	-14	i	0.15	i	i
CCc1nnc(NC(=O)CCc2ccccc2OC)s1	i	-6	i	-0.2	i	i
CCOC(=O)C1=C(C)N=c2s/c(=C/c3cccc([N+](=O)[O-])c3O)c(=O)n2C1c1cc(OC)c(OC)c(OC)c1 (centres undefined)	i	-16	i	-0.33	8*	i
Cc1c(C(=O)NCCN2CCOCC2)oc2ccccc12	i	48*	i	-1.4	i	i
O=S(=O)(NCCCc1ccccc1)c1ccc(Cl)cc1	i	-13	i	-4.8*	i	i
CN(C)CCCNS(=O)(=O)c1ccc(NC2CCCCCC2)c([N+](=O)[O-])c1	i	-14	i	-0.83	8*	i
Cc1ccccc1NC(=O)Cc1nc(COC(=O)CC(C)c2ccccc2)cs1 (centres undefined)	.	.	.	.	.	i
COc1ccccc1NC(=O)c1ccc2c(c1)N(CC(=O)NC(C)C)C(=O)C(C)(C)O2	i	-11	i	0.33	i	i
COc1ccc(-c2nn(-c3ccccc3)cc2/C=N/NC(=O)c2ccc(Br)o2)cc1	-6.7*	-14	i	0.07	11*	-9.6*
N#Cc1ccc(/C=C/C(=O)c2cccnc2)cc1	i	-15	i	-9*	6*	i
SMILES	KCNK9 block	hERG protect	KCNQ1 act	Kir21 block	KCNQ1 inh	KCNK3 block
CN(c1ccccc1)S(=O)(=O)c1ccc(C(=O)N2CCc3ccccc3C2)cc1	i	-3	i	2.2	i	i
O=C(c1cccc(F)c1)N1CCCC(C(=O)N2CCCCCC2)C1 (centres undefined)	i	-5	i	-0.12	i	i
COc1ccc(OC)c(S(=O)(=O)Nc2ccccc2SC)c1	i	-12	i	-4.6*	i	i
CCOc1ccccc1C(=O)N[C@H](C(=O)OCc1cc(=O)oc2cc(C)ccc12)C(C)C	-6.7*	-9	i	-1.6	i	i
CC(OC(=O)/C(C#N)=C/c1ccc(N(C)C)cc1)C(=O)N(C)c1ccccc1 (centres undefined)	i	-16	i	-2.2	8*	i
Cc1ccc(N2C(=O)C3CCCN3C2=S)cc1C (centres undefined)	i	1	i	0.46	i	i
CC(=O)c1c(O)c(C)c(O)c2c1OC1=CC(=O)C(C(C)=O)C(=O)[C@@]12C (some centres undefined)	i	-18	i	-1.2	7*	i
O=C(Cn1c(=O)c2c(ncn2Cc2ccccc2)n(Cc2ccccc2)c1=O)N1CCc2ccccc21	i	-9	7*	1.4	i	i
Cc1ccc(C)c(OCCC(=O)OCC(=O)NCc2ccccc2)c1	i	-11	i	0.03	i	i
Cc1ccc(/C=C/c2ccc(N(C)C)cc2)[n+](C)c1	i	-29	i	-5.5	9*	i
CCC(NC(=S)NCc1ccc(F)cc1)c1ccccc1 (centres undefined)	i	-13	i	-7.4*	i	i
Cc1cnnn1-c1ccc(C(=O)CCl)cc1	i	-24	i	0.47	6*	i
COc1ccc(C(C(=O)NC2CCCCC2)N(Cc2cccs2)C(=O)Cc2c[nH]c3ccccc23)cc1 (centres undefined)	-7.3*	-9	i	1.4	i	i
Cc1ccccc1N(C(=O)c1snc(C(N)=O)c1N)C(C(=O)NC1CCCCC1)c1ccc(O)cc1 (centres undefined)	i	-9	i	-1	6*	i
N#CCCN(C(=O)COC(=O)c1cc2ccccc2oc1=O)c1ccccc1	.	.	.	.	.	i
CC(C)c1ccc(CN2CCN(S(=O)(=O)c3ccc(Cl)s3)CC2)cc1	.	.	.	.	.	i
N#C/C(=C\c1ccccc1)C(=O)N(c1ccccn1)C1CCCCC1	i	-15	i	-11*	i	i
CC(C)CNC(=S)NC(=O)c1ccc(Cl)cc1Cl	i	-10	10*	-1.6	i	i
CCCOc1c(Br)cc(C2C3=C(CCCC3=O)N(C)C3=C2C(=O)CCC3)cc1OC	i	-9	i	-1.2	i	i
COc1ccc(OC)c(NC(=O)c2cc(S(=O)(=O)N3CCCC3)cn2C)c1	i	-11	i	0.24	i	i
O=Cc1ccnc(-c2ccc(OC(=O)c3ccco3)cc2)n1	i	-18	i	-5.4*	i	i
O=C(NCc1ccccn1)C(=O)Nc1cc2c3c(c1)CC(=O)N3CCC2	i	-6	i	0.29	i	i
COc1cccc(C(=O)NCc2ccc(N3CCN(C(=O)OC(C)(C)C)CC3)cc2)c1	i	-14	i	0.82	i	i
